Calls of active or inactive are those of the source. The rule behind the calls is not given here.

In test [1] the test system is Rattus norvegicus. Description: Antiallergic activity in the rat passive cutaneous anaphylaxis at dose 5 mg/kg after ip. The class given is functional. Particulars: route intraperitoneal. The method in brief: (§1)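 Rats were immunized with ovalbumin 1 mg im plus about 10^10 Bordetella pertussis organisms (as pertussis vaccine) ip. Drug was suspended in 1% gum tragacanth/saline and given orally or ip 10–15 min before iv challenge with ovalbumin 1 mg plus 0.25% Evans blue. Wheal diameter was read 30 min later; n=5 per group; Student's t test.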

The test system of test [2] is Rattus norvegicus. Description: Compound was tested for antiallergic activity in the rat passive cutaneous anaphylaxis at dose 5 mg/kg after po; No significant activity. The class given is functional, organism-based. Also noted: dose 5 mg/kg. Summed up: as §1
Test [3] deals with Rattus norvegicus. Nature of the test: Compound was tested for antiallergic activity in the rat passive cutaneous anaphylaxis at dose 5 mg/kg after po. The class given is functional. The method in brief: as §1
For test [4], the system named is Rattus norvegicus. Nature of the test: Compound was tested for antiallergic activity in the rat passive cutaneous anaphylaxis at dose 1 mg/kg after po. The class given is functional. Summed up: as §1
The test system of test [5] is Rattus norvegicus. Description: Compound was tested for antiallergic activity in the rat passive cutaneous anaphylaxis at dose 1-2 mg/kg after iv administration; Inactive. The class given is functional, organism-based.
Test [6] deals with Rattus norvegicus. Description: Compound was tested for antiallergic activity in the rat passive cutaneous anaphylaxis, after peroral administration. It counts as functional. Particulars: po, read-out: ID50 (the source's name). Summed up: as §1
The test system of test [7] is Rattus norvegicus. Description: Compound was tested for antiallergic activity in the rat passive cutaneous anaphylaxis, after intravenous administration. Particulars: read-out: ID50 (the source's name). The class given is functional. Summed up:
(§2)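 Ovalbumin/pertussis-immunized rat antiserum was titrated intradermally on the back 48 h before challenge. Compound was given iv, dissolved directly in the challenge solution (ovalbumin 1 mg in 1 mL saline, 0.25% Evans blue), with slight molar excess NaHCO3 if needed. Wheal diameter was measured 30 min later. Percent inhibition was taken at the highest antiserum level versus control, corrected for the extrapolated base value; groups of five.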

In test [8] the test system is Rattus norvegicus. Nature of the test: Compound was tested for antiallergic activity in the rat passive cutaneous anaphylaxis at dose 0.1 mg/kg after intravenous administration. It counts as functional. Summed up: as §2
The subject of test [9] is Rattus norvegicus. Nature of the test: Compound was tested for antiallergic activity in the rat passive cutaneous anaphylaxis at dose 0.5 mg/kg after po. The class given is functional. The method in brief:
as §1

Test [10] deals with Rattus norvegicus. Description: Compound was tested for antiallergic activity in the rat passive cutaneous anaphylaxis at dose 5 mg/kg after ip; No significant activity. It counts as functional, organism-based. Set-up: dose 5 mg/kg. The method in brief:
as §1

`CCc1cc2c(=O)n3cc(C(N)=O)ccc3nc2s1`: testing at 5 mg/kg in [1] gave an inhibition in vivo of 46%. Moreover, the inhibition result in test [2] was “No significant activity”.

Take `O=C(O)c1ccc2nc3sc(-c4ccccc4)cc3c(=O)n2c1`: the inhibition in vivo at 5 mg/kg in test [3] and in [1] was 17% each time.

Regarding `O=c1c2cc(-c3ccccc3)sc2nc2ccc(-c3nnn[nH]3)cn12`, the inhibition in vivo (as a rule, the percentage by which the read-out fell short of the control) at 5 mg/kg in test [1] was 84%. Besides, the inhibition entry in [2] was “No significant activity”.

In the case of `CCc1cc2c(=O)n3cc(C#N)ccc3nc2s1`, the inhibition in vivo at 5 mg/kg in test [1] is 13%. The inhibition result in test [2] was “No significant activity”.

As for `CCCc1cc2c(=O)n3cc(C(=O)O)ccc3nc2s1`, in test [1], testing at 5 mg/kg gave an inhibition in vivo of 68%. For the same compound, the inhibition in vivo at 1 mg/kg in test [4] was 18%.

With `O=C(O)c1cc(=O)c2c(OCC(O)COc3cccc4oc(C(=O)O)cc(=O)c34)cccc2o1`, the ID50 entry in test [5] was “inactive”.

`COC(=O)c1ccc2nc3scc(C)c3c(=O)n2c1`: in test [1], testing at 5 mg/kg gave an inhibition in vivo of 23%.

As to `CCCCc1cc2c(=O)n3cc(-c4nnn[nH]4)ccc3nc2s1`, at 5 mg/kg the inhibition in vivo in [1] was 26%.

As for `CCCCc1cc2c(=O)n3cc(C(=O)O)ccc3nc2s1`, in test [1], the inhibition in vivo at 5 mg/kg stood at 52%.

On to `CC(C)c1cc2c(=O)n3cc(-c4nnn[nH]4)ccc3nc2s1`, for which the inhibition in vivo at 5 mg/kg in test [1] turned out to be 28%.

Consider `Cc1cc2c(=O)n3cc(C(=O)Nc4nn[nH]n4)ccc3nc2s1`, for which at 5 mg/kg the inhibition in vivo in test [1] was 25%. Further, in test [2], the inhibition result was “No significant activity”.

The compound `CCc1cc2c(=O)n3cc(C(=O)Nc4nn[nH]n4)ccc3nc2s1` yielded an inhibition in vivo at 5 mg/kg in test [1] of 62%. The inhibition result in test [2] is “No significant activity”.

In the case of `O=C1c2ccccc2S(=O)(=O)c2cc(-c3nn[nH]n3)ccc21` [DOXANTRAZOLE], the ED50 was 5 mg/kg in [6] and 1.5 mg/kg in [7].

`Cc1cc2c(=O)n3cc(-c4nnn[nH]4)ccc3nc2s1` showed an inhibition in vivo at 5 mg/kg in [1] of 100%. Moreover, the inhibition result in test [2] is “No significant activity”.

In test [1], `CC(C)c1cc2c(=O)n3cc(C(=O)O)ccc3nc2s1` came in with an inhibition in vivo at 5 mg/kg of 100%.

For the compound `CCc1cc2c(=O)n3cc(-c4nnn[nH]4)ccc3nc2s1`, the inhibition in vivo at 5 mg/kg in [1] turned out to be 97%. Also, the inhibition in vivo at 0.1 mg/kg in test [8] came out at 56%. For the same compound, 0.5 mg/kg produced 38% inhibition in vivo in test [9].

In test [1], `Cc1sc2nc3ccc(C#N)cn3c(=O)c2c1C` registered an inhibition in vivo at 5 mg/kg of 14%.

`Cc1sc2nc3ccc(C(=O)O)cn3c(=O)c2c1C` yielded an inhibition in vivo at 5 mg/kg in [1] of 28%. Further, the inhibition result in test [2] was “No significant activity”.

Turning to `CCOC(=O)c1sc2nc3ccc(C(=O)OC)cn3c(=O)c2c1C`, the inhibition entry in test [10] was “No significant activity”.

For the compound `Cc1sc2nc3ccc(C(=O)Nc4nn[nH]n4)cn3c(=O)c2c1C`, the inhibition in vivo at 5 mg/kg in [1] was 94%. The inhibition result in [2] was “No significant activity”.

For the compound `CCc1cc2c(=O)n3cc(C(=O)OC)ccc3nc2s1`, the values for the inhibition in vivo at 5 mg/kg in test [3] and in test [1] were 75% and 100%, respectively.

In test [1], `CCCCc1cc2c(=O)n3cc(C(=O)Nc4nn[nH]n4)ccc3nc2s1` registered an inhibition in vivo at 5 mg/kg of 18%.

Regarding `Cc1cc2c(=O)n3cc(C#N)ccc3nc2s1`, the inhibition in vivo at 5 mg/kg in [3] was determined as 100%; in test [1], 88%.

Regarding `CCCc1cc2c(=O)n3cc(-c4nnn[nH]4)ccc3nc2s1`, the inhibition in vivo at 5 mg/kg stood at 67% in test [3] and 100% in [1].

As for `CCOC(=O)c1ccc2nc3sc(C(C)C)cc3c(=O)n2c1`, in test [1], the inhibition in vivo at 5 mg/kg was 63%.

In test [1], `CC(C)c1cc2c(=O)n3cc(C(=O)Nc4nn[nH]n4)ccc3nc2s1` gave an inhibition in vivo at 5 mg/kg of 30%.

Turning to `CCc1cc2c(=O)n3cc(C(=O)O)ccc3nc2s1`, 5 mg/kg produced 100% inhibition in vivo in [1]. This compound also gave an inhibition in vivo at 0.1 mg/kg in [8] of 33%. Moreover, the inhibition in vivo at 0.5 mg/kg in [9] stood at 69%.

`CCCCc1cc2c(=O)n3cc(C(N)=O)ccc3nc2s1` returned an inhibition in vivo at 5 mg/kg in [1] of 25%. The inhibition entry in test [2] is “No significant activity”.

Regarding `Cc1cc2c(=O)n3cc(C(=O)O)ccc3nc2s1`, the inhibition in vivo at 5 mg/kg in test [3] turned out to be 62%; in test [1], 100%.

In test [1], `O=C(Nc1nn[nH]n1)c1ccc2nc3sc(-c4ccccc4)cc3c(=O)n2c1` came in with an inhibition in vivo at 5 mg/kg of 17%. Besides, the inhibition result in [2] is “No significant activity”.

Regarding `Cc1sc2nc3ccc(-c4nnn[nH]4)cn3c(=O)c2c1C`, the inhibition in vivo at 5 mg/kg stood at 21% in test [3] and 30% in [1].

For `CC(C)c1cc2c(=O)n3cc(C(N)=O)ccc3nc2s1`, 5 mg/kg produced 100% inhibition in vivo in test [1].

Take `Cc1cc2c(=O)n3cc(C(N)=O)ccc3nc2s1`: the inhibition in vivo at 5 mg/kg amounted to 38% in test [3] and 100% in test [1].

The values are drawn from ChEMBL document CHEMBL1121665, “Synthesis and antiallergy activity of 4-oxo-4H-pyrido[1,2-a]thieno[2,3-d]pyrimidines” (1981).
